Rows were chosen to be rich in hits. Some 2.8% of all compounds tested hit in one or more screens of this group.
SIRT5 inh – SIRT5 desuccinylase inhibitors, primary screen, biochemical, fluorescence imaging, single point, set 5; inhibition, % at 15 µM; Purified SirT5, succinyl-peptide AMC, trypsin-coupled fluorescence; AID 652115, 2013; NAD-dependent protein deacylase sirtuin-5, mitochondrial (Homo sapiens), Q9NXA8; actives 1.1% (n = 330,000); in the data active = inhibition above about 15%
E-selectin induc – E-selectin induction in HUVECs, primary screen, imaging, HUVEC, immunofluorescence imaging, single point. activation, % at 7.58 µM. P16581. actives 0.37% (n = 260,000). normalized: neutral wells 0, TNF-alpha wells 100;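 active = mean E-selectin-positive cell signal at least 10% of the positive control, reached in at least 60% of replicates, without over 20% cell loss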
Target sequence (P16581 whole entry, looked up): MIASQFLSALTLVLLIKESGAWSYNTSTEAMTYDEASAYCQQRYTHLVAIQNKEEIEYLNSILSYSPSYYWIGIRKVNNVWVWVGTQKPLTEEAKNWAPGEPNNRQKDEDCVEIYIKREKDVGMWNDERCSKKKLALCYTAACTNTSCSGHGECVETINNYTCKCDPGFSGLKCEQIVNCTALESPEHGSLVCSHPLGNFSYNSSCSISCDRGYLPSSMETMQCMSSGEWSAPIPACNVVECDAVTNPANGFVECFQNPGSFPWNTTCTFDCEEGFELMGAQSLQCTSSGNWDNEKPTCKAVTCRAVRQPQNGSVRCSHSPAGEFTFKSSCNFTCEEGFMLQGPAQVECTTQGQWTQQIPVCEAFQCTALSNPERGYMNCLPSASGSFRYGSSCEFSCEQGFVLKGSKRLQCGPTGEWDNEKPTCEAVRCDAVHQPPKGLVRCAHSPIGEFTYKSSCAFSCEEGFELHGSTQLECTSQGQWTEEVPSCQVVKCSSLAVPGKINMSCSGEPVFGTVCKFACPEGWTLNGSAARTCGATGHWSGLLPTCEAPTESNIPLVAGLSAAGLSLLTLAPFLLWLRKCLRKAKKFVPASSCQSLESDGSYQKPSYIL
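Read-out: % PE-positive cells | Test system: HUVEC | Doses: One compound dose added by pin transfer | Buffer or medium: EGM-2 over gelatin coat | Signal: Immunofluorescence imaging | Benchmarks: TNF-alpha, DMSO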
DENV2 CPE – inhibitors of DENV2 cytopathic effect, primary screen, cell-based, plate reader, single concentration | AID 651640, 2012 | DENV2-infected cells, cytopathic effect rescue | CPE inhibition, % at 9.99 µM | actives 1.7% (n = 350,000); in the data active = CPE inhibition above about 20%, passing the limit was not always enough; tested in BHK-21 cells;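 also: 0% = median of neutral control wells and 100% = median of positive control wells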
Numbers without * were called inactive; ? = inconclusive; nt = no result given; ! = a repeat was not active.

SMILES	SIRT5 inh	E-selectin induc	DENV2 CPE
Cc1cc(NC(=O)CCC(=O)N(Cc2ccccc2)C(C(=O)NC2CCCC2)c2ccco2)no1 (stereo unspecified)	78*	nt	-1
O=C(C[C@@H]1CC[C@H]2[C@@H](COC[C@@H](O)CN2Cc2cc(F)cc(F)c2)O1)NCc1cccc(F)c1	-4	0	-12
CNC[C@@H]1Oc2ccc(NS(C)(=O)=O)cc2C(=O)N([C@@H](C)CO)C[C@@H]1C	nt	33*	nt
Cc1cccc(C)c1NC(=O)C1=C(O)c2sccc2N(C)S1(=O)=O	21*	nt	1
O=C(N[C@@H]1C=C[C@@H](CC(=O)N2CCc3ccccc3C2)O[C@H]1CO)C1CCOCC1	13	1	12
CS(=O)(=O)N(CCc1ccccc1)CC(=O)N1CCCCCC1	-3	-1	2
CO[C@H]1CN(C)C(=O)c2cc(NS(=O)(=O)CC(F)(F)F)ccc2OC[C@H](C)N(Cc2ccccn2)C[C@H]1C	-1	4	5
O=C1c2cccc([N+](=O)[O-])c2C(=O)N1c1cccnc1	20*	nt	nt
O=C(Nc1ccc(N2CCCC2)c(Cl)c1)c1cccs1	67*	nt	8
CO[C@H]1CN(C)C(=O)c2cc(NS(=O)(=O)CC(F)(F)F)ccc2OC[C@H](C)NC[C@H]1C	0	0	12
O=C1NC[C@@H](CCCCN2CCN(Cc3ccccc3)C(=O)C2=O)N(CC2CCCCC2)C1=O	-4	nt	-6
C[C@@H]1CN([C@@H](C)CO)C(=O)c2cc(NS(C)(=O)=O)ccc2O[C@@H](C)CCCCO[C@H]1CN(C)S(=O)(=O)c1ccc(F)cc1	2	0	67*
O=C(CN1C(=O)C2C3CC(C(Br)C3Br)C2C1=O)Nc1ccc(C(=O)O)cc1 (stereo unspecified)	23*	0	2
Cc1cccc(S(=O)(=O)N2CC[C@@H]3[C@H]2c2cc(-c4ccccc4F)ccc2N[C@@H]3CO)c1	nt	1	40*
C[C@@H]1CN([C@H](C)CO)C(=O)c2cc(NC(=O)C3CCCCC3)ccc2O[C@@H](C)CCCCO[C@@H]1CN(C)C(=O)NC1CCCCC1	-4	0	-1
O=C(N[C@H]1CC[C@H](CC(=O)N2CCOCC2)O[C@H]1CO)c1ccc2c(c1)OCO2	0	0	5
COc1cccc(C#Cc2ccc3c(c2)O[C@H](CN(C)C)[C@@H](C)CN([C@H](C)CO)S3(=O)=O)c1	0	0	-10
CCCN1[C@H](C(=O)OC)[C@@H](CO)[C@@H]2Cn3c(ccc(-c4cccnc4)c3=O)[C@@H]21	1	0	-2
N#C[C@@H]1[C@@H](c2ccc(-c3ccccc3)cc2)[C@H](CO)N1C(=O)Cc1ccccc1	2	0	?
CN(C)C(=O)c1cccc(-c2ccccc2[C@@H]2[C@@H](C#N)N(C(=O)C3CC3)[C@H]2CO)c1	10	0	5
C[C@H](CO)N1C[C@H](C)[C@@H](CN(C)Cc2ccc(C(=O)Nc3ccccc3N)cc2)Oc2c(NS(=O)(=O)c3cccs3)cccc2C1=O	7	3	-11
O=C(C[C@H]1CC[C@H]2[C@@H](COC[C@@H](O)CN2Cc2cccc(C(F)(F)F)c2)O1)NCCc1ccccc1	0	0	26*
COc1ccc2c3c([nH]c2c1)[C@H](CO)N(C(=O)c1cnccn1)CC31CCN(S(C)(=O)=O)CC1	-5	0	68*
CN(C)C(=O)C[C@H]1CC[C@@H]2[C@H](COC[C@H](O)CN2CC2CCOCC2)O1	3	0	-5
COc1ccc(S(=O)(=O)Nc2ccc3c(c2)C(=O)N([C@@H](C)CO)C[C@H](C)[C@H](CN(C)S(=O)(=O)c2ccc(OC)cc2)OCCCC[C@@H](C)O3)cc1	nt	0	?
SMILES	SIRT5 inh	E-selectin induc	DENV2 CPE
C[C@@H]1CN([C@@H](C)CO)C(=O)c2cc(NC(=O)C3CC3)ccc2O[C@H]1CN(C)Cc1ccc(C(=O)Nc2ccccc2N)cc1	10	0	13
COc1ccc2c3c([nH]c2c1)[C@H](CO)N(C(=O)c1cnccn1)CC31CN(C(=O)c2cnccn2)C1	nt	0	6
CCc1ccc(OCc2nnc(SCC(=O)NC3CCCCC3)o2)cc1	-3	nt	-6
O=C(N[C@H]1C=C[C@@H](CC(=O)N2CCc3ccccc3C2)O[C@H]1CO)C1CCOCC1	-3	-1	15
CS(=O)(=O)N(CC(=O)N1CCCC1)c1ccc(F)cc1	nt	0	-5
C[C@H](CO)N1C[C@H](C)[C@@H](CN(C)C(=O)NC2CCCCC2)Oc2ccc(NS(=O)(=O)c3ccccc3)cc2C1=O	1	49*!	0
COc1ccc(S(=O)(=O)N(CC(=O)NN=C2CCN(C)CC2)c2cc(Cl)ccc2OC)cc1OC	-1	nt	-6
COc1ccc(S(=O)(=O)Nc2ccc3c(c2)C(=O)N([C@H](C)CO)C[C@H](C)[C@H](CN(C)S(=O)(=O)c2ccccc2)OCCCC[C@H](C)O3)cc1	17*	0	?

Screens (PubChem BioAssay)
